From ChEMBL document CHEMBL1275434, “In vitro evaluation of CBR-2092, a novel rifamycin-quinolone hybrid antibiotic: studies of the mode of action in Staphylococcus aureus” (Antimicrob Agents Chemother, 2008)
The source made the active and inactive calls.

Key:
Staphylococcus aureus [1] = assay: Antimicrobial activity against rifampin-sensitive Staphylococcus aureus CB190 harboring rpoB D471Y mutant gene by broth microdilution method; format: functional
Outline: (§1)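 CLSI broth microdilution MIC in cation-adjusted Mueller-Hinton (MHII) broth supplemented with 0.002% (vol/vol) polysorbate 80, included to limit compound loss to plastic surfaces.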

Staphylococcus aureus [2] = assay: Antimicrobial activity against rifampin-sensitive Staphylococcus aureus CB190 harboring rpoB A477V mutant gene by broth microdilution method; format: functional; outline: as §1
Staphylococcus aureus [3] = assay: Activity at Staphylococcus aureus wild-type GyrA
Outline: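 Recombinant S. aureus gyrase (wild-type GyrA with His-tagged GyrB; 250 U per μg). SDS/proteinase K stop. Gel quantitation of linear cleavage product gave CC50, the mean of two or more assays.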

Staphylococcus aureus [4] = assay: Antimicrobial activity against Staphylococcus aureus CB1953 harboring rpoB H481Y, gyrA S84L, gyrA V598I, parC S80F, parC R570H mutant genes selected after CBR-2092 exposure for 7 days; format: functional; conditions: CB1953, 168 h
Staphylococcus aureus [5] = assay: Antimicrobial activity against Staphylococcus aureus CB811 harboring quinolone-resistant gyrA S84L mutant gene by broth microdilution method; format: functional; outline: as §1
Staphylococcus aureus [6] = assay: Antimicrobial activity against Staphylococcus aureus CB808 harboring quinolone-resistant parC S80F mutant gene by broth microdilution method; format: functional; outline: as §1
Staphylococcus aureus [7] = assay: Activity at Staphylococcus aureus wild-type DNA topoisomerase 4 subunit ParC
Outline: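 Recombinant S. aureus topoisomerase IV (wild-type ParC with ParE; specific activity 25 to 30 U per μg). Stopped with SDS/proteinase K. Linear DNA quantified on gel; CC50 is the mean of two or more assays.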

Staphylococcus aureus [8] = assay: Antimicrobial activity against rifampin-sensitive Staphylococcus aureus CB190 harboring rpoB E473 mutant gene by broth microdilution method; format: functional; outline: as §1
Staphylococcus aureus [9] = assay: Antimicrobial activity against rifampin-sensitive Staphylococcus aureus CB190 by broth microdilution method; format: functional; outline: as §1
[10] = system: DNA gyrase subunit A (Staphylococcus aureus), P20831 [S84L]; assay: Activity at Staphylococcus aureus wild-type GyrA S84L mutant
Staphylococcus aureus [11] = assay: Antimicrobial activity against Staphylococcus aureus CB190 by broth microdilution method; format: functional
Staphylococcus aureus [12] = assay: Inhibition of cell wall synthesis in Staphylococcus aureus CB190 assessed as decrease in [2,3-3H]D-alanine incorporation at 2 ug/ml; format: functional, organism-based
Staphylococcus aureus [13] = assay: Antimicrobial activity against rifampin-sensitive Staphylococcus aureus CB190 harboring rpoB D471G mutant gene by broth microdilution method; format: functional; outline: as §1
Staphylococcus aureus [14] = assay: Antimicrobial activity against Staphylococcus aureus CB1954 harboring rpoB H481Y, gyrA S84L, K809 deficient gyrA, parC S80F, parC A523D mutant genes selected after CBR-2092 exposure for 7 days; format: functional; conditions: CB1954, 168 h; outline: as §1
Staphylococcus aureus [15] = assay: Inhibition of protein synthesis in quinolone-resistant Staphylococcus aureus CB814 harboring gyrA S84L and parC S80F mutant genes assessed as L-[3,4,5-3H]leucine incorporation at 2 ug/ml; format: functional, organism-based
Outline: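 Time-course radiolabel incorporation in S. aureus cultures with test agent. Precursors: [methyl-3H]thymidine (DNA), [5,6-3H]uridine (RNA), L-[3,4,5-3H]leucine (protein), [2,3-3H]D-alanine (cell wall). At each time point, incorporation with agent is expressed relative to the DMSO-treated control culture as percent incorporation. Time-zero incorporation is set to 100%.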

Staphylococcus aureus [16] = assay: Antimicrobial activity against Staphylococcus aureus CB370 harboring rifampin-resistant rpoB H481Y mutant gene by broth microdilution method; format: functional; outline: as §1
Staphylococcus aureus [17] = assay: Antimicrobial activity against rifampin-sensitive Staphylococcus aureus CB190 harboring rpoB N474K mutant gene by broth microdilution method; format: functional; outline: as §1
Staphylococcus aureus [18] = assay: Antimicrobial activity against rifampin-sensitive Staphylococcus aureus CB190 harboring rpoB H472 mutant gene by broth microdilution method; format: functional; outline: as §1
Staphylococcus aureus [19] = assay: Activity at Staphylococcus aureus DNA topoisomerase 4 subunit ParC S80F mutant
Staphylococcus aureus [20] = assay: Antimicrobial activity against rifampin-sensitive Staphylococcus aureus CB190 harboring rpoB Q468K mutant gene by broth microdilution method; format: functional; outline: as §1
Staphylococcus aureus [21] = assay: Inhibition of RNA synthesis in Staphylococcus aureus CB190 assessed as decrease in [5,6-3H]uridine incorporation at 2 ug/ml; format: functional, organism-based
Staphylococcus aureus [22] = assay: Antimicrobial activity against Staphylococcus aureus CB1884; format: functional
Staphylococcus aureus [23] = assay: Inhibition of protein synthesis in Staphylococcus aureus CB190 assessed as decrease in L-[3,4,5-3H]leucine incorporation at 2 ug/ml; format: functional, organism-based
Staphylococcus aureus [24] = assay: Antimicrobial activity against rifampin-sensitive Staphylococcus aureus CB190 harboring rpoB H481N mutant gene by broth microdilution method; format: functional; outline: as §1
Staphylococcus aureus [25] = assay: Antimicrobial activity against Staphylococcus aureus CB370 harboring rpoB H481Y mutant gene; format: functional
Staphylococcus aureus [26] = assay: Antimicrobial activity against Staphylococcus aureus CB809 harboring rpoB H481Y and parC S80F mutant genes by broth microdilution method
Staphylococcus aureus [27] = assay: Inhibition of RNA synthesis in quinolone-resistant Staphylococcus aureus CB814 harboring gyrA S84L and parC S80F mutant genes assessed as [5,6-3H]uridine incorporation at 2 ug/ml; format: functional, organism-based
Outline: (§2)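 Macromolecular synthesis time course in S. aureus, measuring incorporation of [methyl-3H]thymidine (DNA), [5,6-3H]uridine (RNA) or [2,3-3H]D-alanine (cell wall). At each time point, incorporation is expressed as percent of the DMSO-treated control culture. Incorporation at time zero is set to 100%.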

Staphylococcus aureus [28] = assay: Inhibition of DNA synthesis in rifamycin-resistant Staphylococcus aureus CB370 harboring rpoB H481Y mutant gene assessed as decrease in [methyl-3H]thymidine incorporation at 2 ug/ml; format: functional, organism-based; outline: as §2
Staphylococcus aureus [29] = assay: Antimicrobial activity against Staphylococcus aureus CB1887 harboring rpoB R484H, L520 deficient gyrA, […], R236 duplicated parC and parC H103Y mutant genes selected after ABT-719 exposure for 20 days; format: functional; conditions: CB1887, 480 h
Staphylococcus aureus [30] = assay: Antimicrobial activity against rifampin-sensitive Staphylococcus aureus CB190 harboring rpo BH481D mutant gene by broth microdilution method; format: functional; outline: as §1
Staphylococcus aureus [31] = assay: Inhibition of DNA synthesis in Staphylococcus aureus CB190 assessed as decrease in [methyl-3H]thymidine incorporation at 2 ug/ml; format: functional, organism-based
Staphylococcus aureus [32] = assay: Inhibition of DNA synthesis in quinolone-resistant Staphylococcus aureus CB814 harboring gyrA S84L and parC S80F mutant genes assessed as [methyl-3H]thymidine incorporation at 2 ug/ml; format: functional, organism-based; outline: as §2
Staphylococcus aureus [33] = assay: Antimicrobial activity against rifampin-sensitive Staphylococcus aureus CB190 harboring rpoB Q468L mutant gene by broth microdilution method; format: functional; outline: as §1
Staphylococcus aureus [34] = assay: Antimicrobial activity against Staphylococcus aureus CB1947 harboring rpoB H481Y, gyrA S84L, E697 deficient gyrA, parC G167V mutant genes selected after CBR-2092 exposure for 20 days; conditions: CB1947, 480 h
Staphylococcus aureus [35] = assay: Antimicrobial activity against Staphylococcus aureus CB1952 harboring rpoB S486L, gyrA […], gyrA E88Q, gyrA G532S, parC S80F, parC E84L mutant genes selected after CBR-2092 exposure for 21 days; format: functional; conditions: CB1952, 504 h
Staphylococcus aureus [36] = assay: Inhibition of cell wall synthesis in quinolone-resistant Staphylococcus aureus CB814 harboring gyrA S84L and parC S80F mutant genes assessed as [2,3-3H]D-alanine incorporation at 2 ug/ml; format: functional, organism-based; outline: as §2
Staphylococcus aureus [37] = assay: Antimicrobial activity against Staphylococcus aureus CB812 harboring rpo B H481Y and gyrA S84L mutant genes by broth microdilution method; format: functional; outline: as §1
Staphylococcus aureus [38] = assay: Antimicrobial activity against rifampin-sensitive Staphylococcus aureus CB190 harboring rpoB H481Y mutant gene by broth microdilution method; format: functional; outline: as §1

O=C(O)c1cn(C2CC2)c2cc(N3CCNCC3)c(F)cc2c1=O [CIPROFLOXACIN]
0.4 µM: CC50 (Staphylococcus aureus [7])
2 µg/mL: MIC (Staphylococcus aureus [6]) | MIC (Staphylococcus aureus [26]) | MIC (Staphylococcus aureus [34])
inactive: Activity (Staphylococcus aureus [15]) | Activity (Staphylococcus aureus [27]) | Activity (Staphylococcus aureus [32]) | Activity (Staphylococcus aureus [36])
> 150 µM: CC50 [10]
0.25 µg/mL: MIC (Staphylococcus aureus [2]) | MIC (Staphylococcus aureus [5]) | MIC (Staphylococcus aureus [8]) | MIC (Staphylococcus aureus [9]) | MIC (Staphylococcus aureus [11]) | MIC (Staphylococcus aureus [13]) | MIC (Staphylococcus aureus [16]) | MIC (Staphylococcus aureus [17]) | MIC (Staphylococcus aureus [18]) | MIC (Staphylococcus aureus [20]) | MIC (Staphylococcus aureus [24]) | MIC (Staphylococcus aureus [25]) | MIC (Staphylococcus aureus [30]) | MIC (Staphylococcus aureus [33]) | MIC (Staphylococcus aureus [37]) | MIC (Staphylococcus aureus [38])
31 µM: CC50 (Staphylococcus aureus [19])
active: Activity (Staphylococcus aureus [12]) | Activity (Staphylococcus aureus [21]) | Activity (Staphylococcus aureus [23]) | Activity (Staphylococcus aureus [28]) | Activity (Staphylococcus aureus [31])
64 µg/mL: MIC (Staphylococcus aureus [4]) | MIC (Staphylococcus aureus [14]) | MIC (Staphylococcus aureus [29]) | MIC (Staphylococcus aureus [35])
0.5 µg/mL: MIC (Staphylococcus aureus [1])
4.6 µM: CC50 (Staphylococcus aureus [3])
8 µg/mL: MIC (Staphylococcus aureus [22])
